# Reference: ChEMBL document CHEMBL3399994, “Improving both aqueous solubility and anti-cancer activity by assessing progressive lead optimization libraries” (Bioorg Med Chem Lett, 2015)
# Columns and labels:
# [1] = Solubility in pH 7.4 buffer after 18 hrs by UV spectroscopy based microSol assay; format: physicochemical; details: for solubility: buffer, pH 7.4, 18 h; for solubility at 18 h: pH 7.4 buffer, pH 7.4
# [2] = Cytotoxicity against human H460 cells after 48 hrs by SRB assay; format: functional, cell-based; details: NCI-H460, 48 h
# [3] = Cytotoxicity against human H460/TaxR cells after 48 hrs by SRB assay; format: functional, cell-based
# [4] = Cytotoxicity against human NHFB cells after 48 hrs by SRB assay; format: cell-based
# [5] = Cytotoxicity against human H460 cells assessed as cell viability at 10 uM after 48 hrs by SRB assay; format: functional; details: NCI-H460, 48 h, read-out: Activity
# Outline: (§1)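 Single-concentration screen at 10 µM in normal human fibroblasts, NSCLC H460 cells and their drug-resistant H460_TaxR variant. Viability was read out by sulforhodamine B (SRB) staining and expressed relative to DMSO-treated cells, set as 100%.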
# [6] = Cytotoxicity against human H460/TaxR cells assessed as cell viability at 10 uM after 48 hrs by SRB assay; format: functional; details: read-out: Activity; outline: as §1
# [7] = Cytotoxicity against human NHFB cells assessed as cell viability at 10 uM after 48 hrs by SRB assay; format: cell-based; details: read-out: Activity; outline: as §1
Structure (SMILES),solubility [1] [µg/mL],solubility at 18 h [1] [µg/mL],EC50 [2] [µM],EC50 [3] [µM],EC50 [4] [µM],viability at 10 µM [5] [%],viability at 10 µM [6] [%],"viability at 48 h, 10 µM [7] [%]"
Cc1ccccc1/N=C1\NC(=O)/C(=C\c2ccc(N(C)C)cc2)S1,,0.27,,,,17.6,41,86.5
CN(C)c1ccc(/C=C2/SC(=Nc3ccccc3Cl)NC2=O)cc1,,0.02,,,,8.82,39.3,> 100
CCN(CC)c1ccc(/C=C2/SC(Nc3ccccc3)=NC2=O)cc1,0.1,,6.9,9.9,> 100,19.5,30.1,96.9
CCN(CC)c1ccc(/C=C2/SC(Nc3ccc(O)cc3)=NC2=O)cc1,,,,,,94.3,48.2,93.7
O=C1N=C(Nc2ccc(O)cc2)S/C1=C/c1ccc(N2CCOCC2)cc1,,0.19,,,,88.9,> 100,92.8
CCN(CC)c1ccc(/C=C2/SC(Nc3ccccc3Cl)=NC2=O)cc1,,0.01,,,,25.1,29.5,85
O=C1N=C(Nc2ccccc2Cl)S/C1=C/c1ccc(N2CCOCC2)cc1,,0.05,,,,48.2,41.4,94.2
O=C1N=C(Nc2ccccc2Cl)S/C1=C/c1ccc(N2CCNCC2)cc1,,0.14,,,,98.1,77.4,99.3
CN(C)c1ccc(/C=C2/SC(Nc3ccc(Oc4ccccc4)cc3)=NC2=O)cc1,,0.01,,,,> 100,88.2,100
CCN(CC)c1ccc(/C=C2/SC(Nc3ccc(Oc4ccccc4)cc3)=NC2=O)cc1,,,,,,> 100,64.6,> 100
Cc1ccccc1NC1=NC(=O)/C(=C\c2ccc(N3CCN(C)CC3)cc2)S1,,0.89,,,,88.6,34.3,80.2
Cc1ccccc1NC1=NC(=O)/C(=C\c2ccc(N3CCNCC3)cc2)S1,,3.83,,,,65.1,50.1,62.8
CN(C)c1ccc(/C=C2/SC(N(c3ccccc3)c3ccccc3)=NC2=O)cc1,,,> 100,> 100,> 100,,,
O=C1N=C(N(c2ccccc2)c2ccccc2)S/C1=C/c1ccc(N2CCOCC2)cc1,0.01,,> 100,> 100,> 100,,,
CN(C)c1ccc(/C=C2/SC(N(C)c3ccccc3)=NC2=O)cc1,0.5,,0.08,0.16,> 100,,,
CCN(CC)c1ccc(/C=C2/SC(N(C)c3ccccc3)=NC2=O)cc1,0.01,,0.28,0.43,> 100,,,
CN(C1=NC(=O)/C(=C\c2ccc(N3CCOCC3)cc2)S1)c1ccccc1,5.06,,8.9,2.9,> 100,,,
CN1CCN(c2ccc(/C=C3/SC(N(C)c4ccccc4)=NC3=O)cc2)CC1,18.91,,> 100,> 100,> 100,,,
CN(C1=NC(=O)/C(=C\c2ccc(N3CCNCC3)cc2)S1)c1ccccc1,3.89,,> 100,> 100,> 100,,,
CCCSc1ccc2nc(NC(=O)OC)[nH]c2c1 [ALBENDAZOLE],,2.3,,,,,,
NC(=O)N1c2ccccc2C=Cc2ccccc21 [CARBAMAZEPINE],22,,,,,,,
CNC(=C[N+](=O)[O-])NCCSCc1ccc(CN(C)C)o1 [RANITIDINE],33.7,,,,,,,

# Continued, in another order:
solubility [1] [µg/mL],solubility at 18 h [1] [µg/mL],Structure (SMILES),EC50 [2] [µM],EC50 [3] [µM],EC50 [4] [µM],viability at 10 µM [5] [%],viability at 10 µM [6] [%],"viability at 48 h, 10 µM [7] [%]"
0.1,,CN(C)c1ccc(/C=C2/SC(=Nc3ccccc3)NC2=O)cc1,0.72,0.98,> 100,19.8,29.4,68.3
,0.01,CN(C)c1ccc(/C=C2/SC(=Nc3ccc(O)cc3)NC2=O)cc1,,,,94.4,47.9,96.5
1.68,,O=C1N=C(Nc2ccccc2)S/C1=C/c1ccc(N2CCNCC2)cc1,> 100,> 100,> 100,> 100,89.3,97
0.1,,O=C1N=C(Nc2ccccc2)S/C1=C/c1ccc(N2CCOCC2)cc1,> 100,> 100,> 100,96.1,77.5,97.4
0.35,,CN1CCN(c2ccc(/C=C3/SC(Nc4ccccc4)=NC3=O)cc2)CC1,1.4,2.5,6.4,13.9,11.3,93.8
,0.01,CN1CCN(c2ccc(/C=C3/SC(Nc4ccc(O)cc4)=NC3=O)cc2)CC1,,,,> 100,> 100,94.3
,13.9,O=C1N=C(Nc2ccc(O)cc2)S/C1=C/c1ccc(N2CCNCC2)cc1,,,,83.9,85.5,98.9
,0.43,CN1CCN(c2ccc(/C=C3/SC(Nc4ccccc4Cl)=NC3=O)cc2)CC1,,,,98.2,52.7,96
,0.1,O=C1N=C(Nc2ccc(Oc3ccccc3)cc2)S/C1=C/c1ccc(N2CCOCC2)cc1,,,,72.6,46.8,98
,0.1,CN1CCN(c2ccc(/C=C3/SC(Nc4ccc(Oc5ccccc5)cc4)=NC3=O)cc2)CC1,,,,46.7,49.8,90.9
,0.1,O=C1N=C(Nc2ccc(Oc3ccccc3)cc2)S/C1=C/c1ccc(N2CCNCC2)cc1,,,,49.3,45.4,82.9
,0.2,CCN(CC)c1ccc(/C=C2/SC(Nc3ccccc3C)=NC2=O)cc1,,,,8.3,24.6,80.6
,0.78,Cc1ccccc1NC1=NC(=O)/C(=C\c2ccc(N3CCOCC3)cc2)S1,,,,43.8,70.2,80.8
0.01,,CCN(CC)c1ccc(/C=C2/SC(N(c3ccccc3)c3ccccc3)=NC2=O)cc1,> 100,> 100,> 100,,,
0.11,,CN1CCN(c2ccc(/C=C3/SC(N(c4ccccc4)c4ccccc4)=NC3=O)cc2)CC1,> 100,> 100,> 100,,,
0.15,,O=C1N=C(N(c2ccccc2)c2ccccc2)S/C1=C/c1ccc(N2CCNCC2)cc1,> 100,> 100,> 100,,,
